# Rows were chosen to be rich in hits. Some 4.7% of all compounds tested hit in one or more screens of this group.
# MPTP inh: inhibitors of mitochondrial permeability transition pore. 1.4% of 360,000 active. AID 602449. isolated mouse mitochondria, Ca2+ swelling absorbance, 30 min. inhibition, % at 10 µM;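 active = inhibition of 50% or more, scaled per plate between neutral and stimulator controls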;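 note: 0% = DMSO wells given calcium and 100% = 1 mM EGTA wells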
# MT1-MMP act inh: blocks activation of human MT1-MMP | P50281 | HT1080 RFP-PRO-GFP cells, GFP/RFP ratio fluorescence, overnight; percent of plate control window, DMSO zero | GFP/RFP ratio change, % at 20 µM | 0.061% of 360,000 active;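 active = GFP/RFP ratio change of at least 30% with cell ATP level not reduced by more than half and red fluorescence within 50% of control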
#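 Test system: HT1080 RFP-PRO-GFP cells; Benchmarks: DMSO and RFP-L50D-GFP cell wells; Timing: cells overnight before dosing, compound overnight, 37 °C, 5% CO2; Compound: one 20 µM compound dose with 1% DMSO; Read-out: GFP/RFP fluorescence ratio.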
# SKN-1 block: C. elegans SKN-1 inhibition | C. elegans VP596 Pgst-4::GFP/RFP ratio, acrylamide-induced, 24 h | inhibition, % at 21.8 µM | 0.49% of 360,000 active | AID 624304;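 active = interference check ratio from 0.5 to 1.5 plus GFP to RFP signal ratio inhibition reaching or exceeding a fixed threshold, cut at about 30% in these data, passing the limit was not always enough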
# NR3A LBD binder: NR3A (human) ligand-binding domain modulation | 2.5% of 340,000 active | NR3A LBD differential scanning fluorimetry, Tm shift; 0% = protein alone, 100% = glycine-bound protein | AID 1259313 | Tm shift relative to glycine control, % at 25 µM;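 active = melting temperature shift of at least 10% of the positive control shift, at one fixed dose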
# ADAM10 inh: ADAM10 inhibition, QFRET primary screen. inhibition, % at 7 µM. 0.62% of 370,000 active. O14672. recombinant ADAM10, EDANS/DABCYL FRET peptide cleavage, 3 h;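 active = inhibition above a per-campaign cutoff equal to the mean of compounds falling between control-based bounds plus 3 SD, cut at about 20% in these data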;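 note: 0% = DMSO wells while the 100% control is not disclosed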
# Target sequence (O14672 214-748 limits assumed): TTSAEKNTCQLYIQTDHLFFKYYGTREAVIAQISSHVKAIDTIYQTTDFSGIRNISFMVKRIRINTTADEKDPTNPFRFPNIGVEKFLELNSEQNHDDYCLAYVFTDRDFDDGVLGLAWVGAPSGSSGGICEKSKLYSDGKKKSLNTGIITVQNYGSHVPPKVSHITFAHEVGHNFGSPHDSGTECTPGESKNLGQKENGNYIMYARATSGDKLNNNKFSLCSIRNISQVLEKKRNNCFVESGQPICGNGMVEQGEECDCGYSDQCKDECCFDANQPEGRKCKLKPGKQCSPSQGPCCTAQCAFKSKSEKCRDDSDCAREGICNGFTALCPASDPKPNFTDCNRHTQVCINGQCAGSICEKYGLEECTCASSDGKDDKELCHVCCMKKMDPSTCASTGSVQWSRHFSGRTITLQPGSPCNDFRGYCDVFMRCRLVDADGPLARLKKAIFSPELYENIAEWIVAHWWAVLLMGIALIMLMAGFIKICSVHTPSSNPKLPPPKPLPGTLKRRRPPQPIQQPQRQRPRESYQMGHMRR
# ADAM17 inh: inhibitors of human ADAM17; P78536; recombinant ADAM17, EDANS/DABCYL FRET peptide cleavage; inhibition, % at 6.95 µM; 0.83% of 370,000 active; AID 720648;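 active = inhibition above the mean of compounds lying between control limits plus 3 SD, set per campaign, cut at about 8.5% in these data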;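 note: 0% = DMSO-only wells as the low control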
# MPTP counter: membrane potential counter-screen of mitochondrial pore inhibitors. shares compounds with MPTP inh. isolated mitochondria, Rhodamine 123 fluorescence. inhibition, % at 10 µM. 78% of 5,000 active; in the data active = inhibition above about 22%;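 note: 0% = DMSO vehicle and 100% = positive control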
# MPTP abs DR: MPTP inhibition, dose response swelling confirmation. isolated mitochondria swelling, absorbance. shares compounds with MPTP inh. IC50, µM. AID 651561. 58% of 780 active; in the data active = IC50 below about 20 µM
# MPTP counter DR: active in counter-screen for permeability transition pore inhibitors | AID 651564 | isolated mitochondria counterscreen, fluorescence read-out | shares compounds with MPTP inh | 49% of 780 active | IC50, µM; in the data active = IC50 below about 80 µM
# * marks the source's active call; other numbers are inactive results; i = inactive; nt = no result given.
SMILES,MPTP inh,MT1-MMP act inh,SKN-1 block,NR3A LBD binder,ADAM10 inh,ADAM17 inh,MPTP counter,others
CCOC(=S)N/C(=N\S(C)(=O)=O)c1ccccc1,1,2,2,1,0,-4,nt,
O=C(O)c1cccc(N2C(=O)/C(=C/c3ccc([N+](=O)[O-])cc3)C=C2c2ccccc2)c1,9,-4,20,7,-5,-4,nt,
CN(C)CC1CCCCC1C1(O)c2ccccc2CSc2sccc21 (configuration not stated),57*,-8,-1,0,-3,-1,-5,MPTP abs DR=18*;MPTP counter DR=>80
Cc1cc(C(=O)Nc2ccc(N3CCCC3)c(Cl)c2)ccc1[N+](=O)[O-],80*,4,-3,-25,18,8,86*,
Cc1cc(NC(=O)Nc2cccc(C(F)(F)F)c2)no1,76*,6,0,589*,8,4,71*,
O=C(Nc1nnc(-c2ccccc2)o1)c1nc2ccccc2s1,63*,3,-3,2,8,2,3,MPTP abs DR=8.4*;MPTP counter DR=78*
O=C(Nc1ccccc1)Nc1ccc(-n2ccc(C(F)(F)F)n2)cc1,79*,5,11,7,4,3,82*,
Cc1cccc(N(Cc2ccccc2)C(=O)CCl)c1,-2,-12,3,-1,-3,-7,nt,
O=C1NC(=Nc2ccc(Cl)cc2)/C(=C/c2ccco2)S1,79*,-26,18,0,-3,-1,56*,
CCOC(=O)C1(CCOC)CCN(Cc2cccc(OCc3ccccc3)c2)CC1,55*,7,2,-2,8,0,10,MPTP abs DR=15*;MPTP counter DR=26*
CC(C)(C)c1ccc(Cn2c(=N)n(CC(O)c3ccco3)c3ccccc32)cc1 (configuration not stated),56*,-28,20,-2,nt,nt,21*,
Cc1cnc(NC(=O)Nc2ccc(Cl)cc2)s1,82*,-12,8,26*,16,8,86*,
O=C(CSc1nnnn1C1CC2CCC1C2)Nc1ccnc2ccccc12 (configuration not stated),98*,-3,-21,-1,1,-1,101*,
CC1=CC(C)(C)N2C(=O)C3(N=C(N)NC(Nc4ccccc4)=N3)c3cc(C)cc1c32 (configuration not stated),88*,2,12,-4,-5,-2,-12,MPTP abs DR=9.3*;MPTP counter DR=>80
COc1cc2c(c(OC)c1OC)C(c1ccc(O)cc1)CC(=O)O2 (configuration not stated),1,1,1,0,-19,-4,nt,
O=C(Nc1ncc(S(=O)(=O)c2ccc([N+](=O)[O-])cc2)s1)c1cccc2ccccc12,54*,0,14,11*,-7,3,79*,
COc1cccc(-c2nc(NC(C)(C)C)c3ccccc3n2)c1O,16,-6,15,-6,8,2,nt,
COc1cccc(-c2noc(-c3cccnc3)n2)c1,0,-5,8,1,-5,-2,nt,
CC(C)(C)NC(=O)C(OC(=O)c1cccs1)c1ccccc1 (configuration not stated),0,3,7,-2,9,-2,nt,
COc1cc2c3c([nH]c2cc1F)C(=O)NCC3,-1,-5,7,0,i,-122,nt,
Cc1noc2ncnc(N3CCN(c4cccc(Cl)c4)CC3)c12,11,1,11,1,5,1,nt,
O=C(Nc1ccc(Cl)cc1)Nc1nc(-c2ccccc2O)cs1,99*,8,-5,26*,9,2,67*,
CCOC(=O)CSCC(NC(=O)OC(C)(C)C)C(=O)OCC (configuration not stated),0,0,5,-4,-5,0,nt,
CC(=O)Nc1ccc(S(=O)(=O)Nc2nc3ccccc3nc2N2CCCCCC2)cc1,7,3,12,-5,-6,-2,nt,
O=C(CSc1nc2ncc(Cl)cc2[nH]1)c1c[nH]c2ccccc12,34,-6,-14,6,-1,-5,nt,
SMILES,MPTP inh,MT1-MMP act inh,SKN-1 block,NR3A LBD binder,ADAM10 inh,ADAM17 inh,MPTP counter,others
Cc1nn(-c2nc3ccccc3s2)c(N)c1-c1ccccc1,3,-1,6,-11,-1,-1,nt,
O=C(NN=C1CCCC1)c1n[nH]c2c1CCC2,1,1,-6,1,-13,0,nt,
O=C(Nc1ccccc1OC(F)F)c1cc2c(s1)CCC2,2,-2,8,-2,-3,0,nt,
CCc1ccc2nc(NC(=O)C3CCN(c4ncnc5sc(C)c(C)c45)CC3)sc2c1,-1,0,-2,-4,-4,-4,nt,
COc1ccc(NS(=O)(=O)c2cc(OC)ccc2OC)cc1,-2,0,-3,-4,-6,-1,nt,
O=c1[nH]c(=O)n(-c2ccc(F)cc2)c2c1C(C(F)(F)F)(C(F)(F)F)N=C(c1ccc(F)cc1)N2,100*,-13,6,5,-6,0,85*,
CC(C)(C)c1ccc(CSc2nc(N)cc(=O)[nH]2)cc1,67*,23,-7,-2,nt,nt,76*,
O=[N+]([O-])c1ccc(N/N=C\c2ccccc2OCc2ccccc2)cc1,97*,-23,-5,20*,-12,-1,76*,
N#C/C(=C\c1ccc(Sc2ccc(Cl)cc2)o1)c1nc2ccccc2[nH]1,106*,-71,15,15*,-14,-4,69*,
FC(F)(F)c1cnc(N2CCN(C(=S)NCc3ccccc3)CC2)c(Cl)c1,54*,2,7,-6,3,2,51*,
Cn1nccc1C(=O)NC1CCCc2c1cnn2-c1ccc(C(C)(C)C)cc1 (configuration not stated),98*,4,11,16*,-1,-2,103*,
O=C(COC(=O)c1cccc(Br)c1)NCCc1ccccc1,-1,3,-4,1,8,0,nt,
C/C(=N/NC(=O)CNC(=O)/C=C/c1ccccc1)c1ccco1,-2,2,3,0,1,0,nt,
Cc1cc(C)cc(NC(=S)/N=C(\N)Nc2nc(C)c3ccccc3n2)c1,56*,-3,13,-14,-2,-1,-9,MPTP abs DR=>100;MPTP counter DR=>80
COc1cc2c(cc1OC)CN(c1nc(CN3CCOCC3)nc3sc4c(c13)CCC(C)C4)CC2 (configuration not stated),1,-15,6,-2,-13,-6,nt,

# Assay outcomes deposited in PubChem BioAssay by several laboratories.
